Results gathered from unrelated publications.
Each line is one published result; the experiments were not run side by side.
Target: Serine/threonine-protein kinase PAK 2 (PAK2, Homo sapiens, UniProt Q13177)

Structure (SMILES)	assay	setting	remaining binding [%]
c1cnn2ncc(-c3ccnc(N4CCC45COC5)n3)c2c1	binding	1 µM	70
CN(C)CC#Cc1ccc(OCCCc2sc(N3CCc4cccc(C(=O)Nc5nc6ccccc6s5)c4C3)nc2C(=O)O)c(F)c1	cell-free assay, competition with immobilised ligand	1 µM	93
COc1ncc2cc3ccccc3nc2c1C#N	cell-free assay, competition with immobilised ligand	5 µM	85
C[C@H]1CCN(c2nccc(-c3cnn4ncccc34)n2)C1	binding	1 µM	59
O=C(NCC1CCOCC1)c1n[nH]cc1NC(=O)c1c(F)cccc1F	binding, competition with immobilised ligand	1 µM	60
O=C(c1ccc(Nc2ncc(Cl)c(-c3cc4ccccc4s3)n2)cc1)N1CCC(N2CCCC2)CC1	binding, competition with immobilised ligand	1 µM	59
N[C@@H]1CCN(c2nccc(-c3cnn4ncccc34)n2)C1	binding	1 µM	100
O=C(NCCCN1CCOCC1)c1ccc(Nc2nccc(-c3cc4ccccc4s3)n2)cc1	binding, competition with immobilised ligand	1 µM	100
CN(C)c1ncc(F)c(-c2cnn3ncccc23)n1	binding	1 µM	89
C[C@@]1(Cc2ccc(C#N)cc2)C(=O)N(c2cc(Cl)cc(Cl)c2)c2ncc(C(=O)NC3(c4nc(C5CCC5)no4)CC3)n21	cell-free assay, competition with immobilised ligand	1 µM	64
CC(C)(C)c1ccc(-c2nc(CBr)nn2-c2cccc(O)c2)cc1	cell-free assay, competition with immobilised ligand	10 µM	100
Nc1ncc2c(n1)-c1c([nH]c3ccc(C#CC4CC4)cc13)CCCC2	binding, competition with immobilised ligand	1 µM	33
O=C(N[C@H]1CCCCC/C=C\C2C[C@@]2(C(=O)O)NC(=O)[C@@H]2C[C@@H](Oc3ccncc3)CN2C1=O)OC1CCCC1 (stereo partly drawn)	binding, competition with immobilised ligand	1 µM	79
CN(CCCC(F)(F)F)c1nccc(-c2cnn3ncccc23)n1	binding	1 µM	100
CCN1CCN(Cc2ccc(C(=O)Nc3ccc(C)c(Oc4ccc5c(c4)CC(=O)N5)c3)cc2C(F)(F)F)CC1	binding, competition with immobilised ligand	1 µM	100
CCCCN(CCCC)C(=O)CN1C[C@@H](c2cc(OC)c3c(c2)OCO3)[C@H](C(=O)O)[C@H]1CC(C)(C)CCC	cell-free assay, competition with immobilised ligand	1 µM	83.5
C[C@@H]1CN(c2ccc3ncc(-c4ccc5[nH]nc(C6CC6)c5c4)n3n2)C[C@H](C)O1	binding, competition with immobilised ligand	0.5 µM	55
c1cncc(-c2cccc(Nc3nccc(NC4CCCCC4)n3)c2)c1	binding, competition with immobilised ligand	10 µM	56
CNCc1ccccc1-c1csc([C@@H](C)Nc2nc(C)nc3cc(OC)c(OC)cc23)c1	cell-free assay, competition with immobilised ligand	1 µM	88
COc1cnc(Nc2cccc(S(N)(=O)=O)c2)nc1N1CCN(c2ccccc2)CC1	binding, competition with immobilised ligand	1 µM	100
CCS(=O)(=O)c1cc2cc(C[C@](O)(CC(C)(C)c3ccc(F)cc3C(N)=O)C(F)(F)F)[nH]c2cn1	cell-free assay, competition with immobilised ligand	1 µM	86
O=C(c1ccc(Nc2ncc(Cl)c(-c3ccc(Cl)s3)n2)cc1)N1CCC(N2CCCC2)CC1	binding, competition with immobilised ligand	1 µM	49
CN(C(=O)c1ccccc1)c1cc(N(C)c2ccc3c(c2)CCc2ccc(C(=O)NCCN4CCOCC4)cc2C3=O)ccc1F	cell-free assay, competition with immobilised ligand	1 µM	63
CN(C)c1nccc(-c2cnc3ncccn23)n1	binding	1 µM	100
